The list is not random: actives were taken first. Their share in the collection is about 2.4%.
Hck-Nef inh – blocks Nef-activated human Hck kinase; P08631; Recombinant Hck-YEEI plus Nef, Z-Lyte FRET kinase assay; inhibition, % at 20 µM; 0.68% of 220,000 active; AID 463187;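 active means Hck-Nef kinase inhibition above about 50%, limit read from the data; inactive means inhibition below that limit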;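 further: 0% = DMSO with Hck plus Nef and 100% = Hck alone without Nef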
Dynein cargo inh – blocks dynein driven cargo transport along microtubules | 3617.4 mouse cells, GR-EGFP nuclear translocation imaging; test concentration mostly 20 µM; stimulated with dexamethasone, 1 µM; active compounds read low | z-score, hits read low | 0.47% of 220,000 active | AID 1381;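 active means plate z-score of nuclear minus cytoplasmic receptor signal below a set negative limit, without overly bright fluorescence or cell loss, cut at about -3.5 in these data, passing the limit was not always enough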;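 further: z-score of nuclear minus cytoplasmic ring GR-EGFP intensity difference per well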
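Buffer or medium – tet-free medium with charcoal-stripped serum · Signal – automated 10x imaging of fixed Hoechst-stained cells · Also added – dexamethasone agonist, 1.0 µM final, for 30 min · Incubation – induction 48 h, compound 1 h, agonist 30 min · Read-out – GR-EGFP nuclear translocation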
L929 necroptosis – blocks zVAD induced death of L929 cells; viability rescue, % at 10 µM; 0.38% of 220,000 active; L929 zVAD necroptosis rescue, ATP luminescence, 24 h; with zVAD 60 µM;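 active means activation, scaled between plate controls, above about 75%, limit read from the data; inactive means activation under that limit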;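 further: 0% = zVAD with DMSO and 100% = DMSO alone without zVAD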
MDM2 E3 inh – inhibitors of human Mdm2 E3 ubiquitin ligase. Q00987. cell-based MDM2 ubiquitination luciferase reporter, 2 h; 0 = plate control, 100 = twice control, blank-subtracted. signal enhancement, % at 5 µM. 0.11% of 210,000 active. AID 1230;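 active means signal enhancement of 30% or more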;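 further: luminescence tracks abundance of the self-degrading MDM2-luciferase fusion protein; higher signal means inhibition of MDM2 E3 ligase activity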
Target sequence (Q00987 whole entry, looked up, the tested form may be a part): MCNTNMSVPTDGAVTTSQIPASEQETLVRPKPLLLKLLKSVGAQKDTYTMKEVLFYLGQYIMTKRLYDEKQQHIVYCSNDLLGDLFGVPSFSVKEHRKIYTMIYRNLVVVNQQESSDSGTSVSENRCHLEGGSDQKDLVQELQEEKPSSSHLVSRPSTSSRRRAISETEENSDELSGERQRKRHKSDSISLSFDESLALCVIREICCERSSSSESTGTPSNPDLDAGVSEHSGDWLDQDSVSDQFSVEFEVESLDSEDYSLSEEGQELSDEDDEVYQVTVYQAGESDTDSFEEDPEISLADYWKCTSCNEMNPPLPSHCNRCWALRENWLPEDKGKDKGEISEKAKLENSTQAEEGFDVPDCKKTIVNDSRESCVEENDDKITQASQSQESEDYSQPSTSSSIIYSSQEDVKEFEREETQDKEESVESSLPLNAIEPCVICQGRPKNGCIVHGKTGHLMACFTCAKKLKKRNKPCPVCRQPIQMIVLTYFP
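Buffer or medium: Cells held in DMEM | Assay system: Stable mammalian line carrying autodegrading MDM2–luciferase fusion reporter | Quantity: 2000 cells/well | Times: 4 h settle plus 2 h compound, 37 °C | Doses: One concentration, 5 µM, with 0.2% DMSO | Technique: Luminescence with SteadyLite reagent, 15 min at room temperature | Benchmarks: Plate controls and plate blanks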
TNF necrop inh – TNF-alpha cell death inhibition in Jurkat FADD-/- cells | 0.068% of 220,000 active | Jurkat FADD-/- TNF necroptosis rescue, ATP luminescence, 24 h; 0 = TNF only, 100 = no-TNF cells | activation (protection from cell death), % at 10 µM | AID 463075;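 active means activation, meaning protection from cell death, of at least 50% relative to plate controls; inactive means activation below 50%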;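 further: necroptosis triggered by 40 ng/mL TNF-alpha added together with compound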
Autophagy HCS – modulators of autophagy | calls only at 10 µM (by protocol) | 0.98% of 190,000 active | MEF GFP-LC3 puncta imaging; test concentration mostly 10 µM | AID 463193;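 active means percentage of spot-positive cells more than 3 SD above its plate mean, without a fluorescence outlier flag or 80% toxicity; inconclusive means no clear call, values can overlap the other calls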;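 further: spot-positive cell cutoff set from DMSO-treated cells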
Starred values were filed as active, the others as inactive; i = inactive; ? = inconclusive; · = no result shown; + = active, no number.

SMILES	Hck-Nef inh	Dynein cargo inh	L929 necroptosis	MDM2 E3 inh	TNF necrop inh	Autophagy HCS
O=C1/C(=C/c2ccccc2)Nc2ccccc21	-1	1.1	3	-3	-11	i
COC(=O)c1ccc(N2CCN(C)CC2)c(NC(=O)COc2ccc(OC)cc2)c1	0	1.2	0	-2	-11	+
CC1=CC2=NC(=O)/C(=C\c3ccc(-c4cccc(Cl)c4)o3)C(=N)N2O1	-2	7.9	0	-14	-2	+
COc1ccc(-n2c(N3CCN(C)CC3)nc3sc4c(c3c2=O)CCCCC4)cc1	0	-0.00027	15	-5	6	+
Cc1c2c(nc3c(C)cccc13)OC(C)C2 (configuration not stated)	1	2	0	-17	3	+
O=S(=O)(/N=C(\Sc1ccccc1)c1ccccc1)c1ccc(Cl)cc1	1	-2.8	0	-11	-8	i
COc1ccc(OCC(=O)N(C)Cc2ccccc2)cc1	-2	1	1	-12	1	+
CCC(=O)Nc1ccc2c(c1)ncn2-c1ccccc1C	11	1.4	1	-11	1	i
O=C(NCc1ccco1)C(c1ccc(F)cc1)N(CC1CCCO1)C(=O)Cn1nnc2ccccc21 (configuration not stated)	3	-0.14	0	3	-3	i
Cc1ccc(N2CC(O)=C(c3nc4ccccc4c(=O)[nH]3)C2=N)cc1C	29	1.6	0	-5	2	+
CCN1CCN(CCNC(=O)c2ccc(/C=C3/Sc4ccccc4N(Cc4cccc(Cl)c4)C3=O)cc2)CC1	-138	2.4	9	-27	-11	+
Cc1ccc(C=Nc2ccccc2C(N)=O)cc1	2	0.058	-1	-6	-6	+
COc1ccccc1-c1cc(C(F)(F)F)nc(S(=O)(=O)CCCC(=O)NCc2ccc(F)cc2)n1	26	0.31	-2	19	-13	i
CC(=O)Nc1sc(N/N=C/c2ccc(N(C)C)cc2)nc1-c1ccc(C)cc1	41	-0.41	1	-8	-2	·
CC1CCc2cc(F)ccc2N1C(=O)c1ccc2c(c1)OCO2 (configuration not stated)	3	0.69	1	2	-1	+
CCC(=O)NC(=S)Nc1ccc(NC(=S)NC(=O)c2ccccc2)cc1	20	-0.79	0	-7	-5	i
CCNC(=O)NC(=O)COC(=O)c1ccccc1SCC(=O)NC(=O)NCC	109*	0.94	0	-25	-3	·
CCc1cccc2c(SCC(=O)NCC3CCCO3)nc(-c3ccc(F)cc3)nc12 (configuration not stated)	2	-0.4	1	6	-3	+
CC1CCCCN1CC(O)COCCC12CC3CC(CC(C3)C1)C2 (configuration not stated)	16	-1.6	0	-13	-1	+
COc1cccc(C(=O)N(c2ccc(C)cc2)C2C=CS(=O)(=O)C2)c1 (configuration not stated)	25	-0.47	1	-16	0	i
Nc1c2ccccc2nc2ccccc12	93*	-0.68	21	-21	-18	·
COc1cc(/C=N/NC(N)=O)ccc1OCC(=O)Nc1cc(C)c(C)cc1Br	25	-0.16	4	1	0	+
CCC(=O)Oc1ccc2c(c1)OC1(OC(C)=O)OC(C)CC1=C2C (configuration not stated)	157*	-0.34	0	-13	1	·
Cc1ccc(S(=O)(=O)NC(C(=O)Oc2ccc3ccc(=O)oc3c2)c2ccccc2)cc1 (configuration not stated)	58*	-2.1	1	0	1	i
COC(=O)/C(=N\Nc1ccc(Cl)cc1)Sc1nnc(-c2ccc(OC)cc2)n1C	1	0.065	0	-7	0	i
SMILES	Hck-Nef inh	Dynein cargo inh	L929 necroptosis	MDM2 E3 inh	TNF necrop inh	Autophagy HCS
O=C1/C(=C/c2ccccc2)NC(=S)N1C(c1ccccc1)c1ccccc1	-19	-0.43	1	-20	-14	+
O=C(N/N=C/c1ccc([N+](=O)[O-])o1)c1cc(-c2ccncc2)nc2ccccc12	2	-5*	1	-16	-23	i
COC(=O)C1=C(C)N(C)C(=O)/C1=C\c1ccco1	-2	0.53	0	-10	-1	i
Cc1cc(N2CCN(S(=O)(=O)c3ccc4ccccc4c3)CC2)n2ncnc2n1	22	-0.041	-3	6	-1	+
COc1ccc(C(C(=O)NC(C)(C)C)N(C(=O)CNC(=O)c2cccs2)c2ccc(NC(C)=O)cc2)cc1OC (configuration not stated)	22	1.2	0	-12	1	i
CNC(=O)COC(=O)c1cc(SC)ccc1Cl	-37	1.7	2	1	1	+
Cc1ccc(Nc2nc(N)nc(CN3CCN(Cc4ccc5c(c4)OCO5)CC3)n2)cc1C	19	-0.65	-1	8	0	i
COC(=O)C1=CN(Cc2cccs2)C=C(C(=O)OC)C1c1cccc(Cl)c1	59*	0.75	-1	-8	0	i
CC(=O)Nc1cccc(C(=O)OC(C(=O)c2ccc(C)c(C)c2)c2ccccc2)c1 (configuration not stated)	-1	-0.21	83*	-3	-9	i
CCc1ccc(NC(=O)N(Cc2ccco2)C(C)c2cccs2)cc1 (configuration not stated)	1	-1	0	-7	-1	i
COc1ccccc1OS(=O)(=O)c1ccc(NC(C)=O)cc1	-4	0.93	2	-8	0	i
O=C(CCCc1nc(-c2ccccc2Cl)no1)NC1CCCCC1	7	0.18	0	7	-1	+
N#C/C(C(=O)NCCc1ccccc1)=C1/N=C(NC(=O)c2cccs2)c2ccccc21	1	1.2	4	-18	-3	+
O=C(CCc1nnc(COc2ccccc2)o1)NCCc1cccs1	2	-0.33	0	-10	0	i
COc1cccc(C2/C(=C(/O)c3cnn(-c4ccccc4)c3C)C(=O)C(=O)N2CCN(C)C)c1 (configuration not stated)	-5	-0.94	1	-12	0	i
COc1cc(OC)cc(-n2nnnc2SCC(=O)Nc2ccc(C(C)=O)cc2)c1	32	-0.72	0	-15	3	+
O=C(CSC(=S)N1CCOCC1)N1N=CCC1c1ccccc1 (configuration not stated)	-2	-0.33	0	-11	50*	i
Cc1sc2nc(CN3CCCC3)nc(N3CCC(C(N)=O)CC3)c2c1C	1	0.13	0	-9	-2	i
CNC(=O)c1cc2c(=O)n3cccc(C)c3nc2n(C(C)C)c1=N	172*	-0.29	0	-16	0	i
C=CCN1C(=O)/C(=C2/Sc3ccc(OC)cc3N2C)SC1=Nc1cccc(O)c1	11	1.4	-1	-5	2	+
O=C(NCCN1CCOCC1)c1cc(Cl)ccc1[N+](=O)[O-]	-1	-0.78	1	-17	-1	i
